# Published values pooled from the literature.
# Compare with care: the assays were run in different laboratories.
# Technique: competition with immobilised ligand
# RPS6KA3 N-terminal kinase domain: Ribosomal protein S6 kinase alpha-3, N-terminal kinase domain (RPS6KA3, Homo sapiens, UniProt P51812)
# RPS6KA3 C-terminal kinase domain: Ribosomal protein S6 kinase alpha-3, C-terminal kinase domain (RPS6KA3, Homo sapiens, UniProt P51812)
Compound,target,observed,tested at,remaining binding [%]
c1cncc(-c2cccc(Nc3nccc(NC4CCCCC4)n3)c2)c1,RPS6KA3 N-terminal kinase domain,binding,10 µM,42
Cc1c(NC(=O)c2cc(C(N)=O)nc3cc(F)ccc23)c(C(F)(F)F)nn1Cc1ccc(C(C)(C)C)cc1,RPS6KA3 N-terminal kinase domain,cell-free assay,1 µM,100
CCN1CCN(Cc2ccc(C(=O)Nc3ccc(C)c(Oc4ccc5c(c4)CC(=O)N5)c3)cc2C(F)(F)F)CC1,RPS6KA3 C-terminal kinase domain,binding,1 µM,100
CN(C)c1nccc(-c2cnn3ncccc23)n1,RPS6KA3 C-terminal kinase domain,binding,1 µM,99
Cc1noc([C@H]2C[C@@H](c3ccc(C(F)(F)F)cc3)CN(C(=O)N3CCS(=O)(=O)C3)C2)n1,RPS6KA3 N-terminal kinase domain,cell-free assay,1 µM,100
O=C(NCC1CCOCC1)c1n[nH]cc1NC(=O)c1c(F)cccc1F,RPS6KA3 C-terminal kinase domain,binding,1 µM,98
C=CC(=O)N1CCC(C(=O)NCC(=O)N2CCN(c3nc(-c4cnc(N)nc4C(F)F)nc(N4CCOCC4)n3)CC2)CC1,RPS6KA3 N-terminal kinase domain,binding,1 µM,85
Nc1ncc2c(n1)-c1c([nH]c3ccc(C#CC4CC4)cc13)CCCC2,RPS6KA3 N-terminal kinase domain,binding,1 µM,73
CC(C)(C)c1ccc(-c2nc(CBr)nn2-c2cccc(O)c2)cc1,RPS6KA3 N-terminal kinase domain,cell-free assay,10 µM,74
FC(F)(F)Oc1cccc(-c2cnc3ccc(-c4ccncc4)nn23)c1,RPS6KA3 C-terminal kinase domain,binding,5 µM,69
O=C(Nc1c[nH]nc1C(=O)NC1CCNCC1)c1cc(F)cc(F)c1,RPS6KA3 N-terminal kinase domain,binding,1 µM,74
N[C@@H]1CCN(c2nccc(-c3cnn4ncccc34)n2)C1,RPS6KA3 C-terminal kinase domain,binding,1 µM,41
C[C@@]1(Cc2ccc(C#N)cc2)C(=O)N(c2cc(Cl)cc(Cl)c2)c2ncc(C(=O)NC3(c4nc(C5CCC5)no4)CC3)n21,RPS6KA3 C-terminal kinase domain,cell-free assay,1 µM,100
O=C(c1ccc(Nc2ncc(Cl)c(-c3cc4ccccc4s3)n2)cc1)N1CCC(N2CCCC2)CC1,RPS6KA3 N-terminal kinase domain,binding,1 µM,42
COc1ncc2cc3ccccc3nc2c1C#N,RPS6KA3 C-terminal kinase domain,cell-free assay,5 µM,96
F[C@@H]1CCN(c2nccc(-c3cnn4ncccc34)n2)C1,RPS6KA3 N-terminal kinase domain,binding,1 µM,100
C[C@@H](c1ccc(-n2cnc3c(N)ncnc32)cc1)N1CCc2nn(C)c(Cc3ccccc3)c2C1=O,RPS6KA3 N-terminal kinase domain,binding,0.1 µM,56
Cc1cnc(Nc2ccc(C(=O)N3CCC(N4CCCC4)CC3)cc2)nc1-c1cc2ccccc2s1,RPS6KA3 C-terminal kinase domain,binding,1 µM,80
COc1cnc(Nc2cccc(S(N)(=O)=O)c2)nc1N1CCN(c2ccccc2)CC1,RPS6KA3 C-terminal kinase domain,binding,1 µM,81
CN(CCCC(F)(F)F)c1nccc(-c2cnn3ncccc23)n1,RPS6KA3 C-terminal kinase domain,binding,1 µM,100
O=C(NCCCN1CCOCC1)c1ccc(Nc2nccc(-c3cc4ccccc4s3)n2)cc1,RPS6KA3 N-terminal kinase domain,binding,1 µM,76
Cc1nccc(COC(=O)N2C[C@@H]3[C@@H](CNC(=O)c4ccc5[nH]nnc5c4)[C@@H]3C2)n1,RPS6KA3 C-terminal kinase domain,cell-free assay,1 µM,86
CNC(=O)[C@@H]1CC[C@@H](n2c(-c3ccc4cnccc4c3)nc3ccc(C(=O)NCc4cccc(C(N)=O)c4)cc32)C1,RPS6KA3 N-terminal kinase domain,binding,1 µM,87
O=C(Nc1ccc(Oc2ccc(F)cc2)cc1)N1CCc2ncccc2[C@H]1c1ccc(F)cc1,RPS6KA3 C-terminal kinase domain,cell-free assay,1 µM,97
O=C(NCCCN1CCOCC1)c1ccc(Nc2ncc(Cl)c(-c3ccc(Cl)s3)n2)cc1,RPS6KA3 N-terminal kinase domain,binding,1 µM,61
C[C@H](NC(=O)c1cnc2n1[C@](C)(Cc1ccc(C#N)cc1)C(=O)N2c1cc(Cl)c(F)c(Cl)c1)C(=O)NC1(c2ccccn2)CC1,RPS6KA3 N-terminal kinase domain,cell-free assay,1 µM,100
O=C(c1ccc(Nc2nccc(-c3cc4ccccc4s3)n2)cc1)N1CCC(N2CCCC2)CC1,RPS6KA3 N-terminal kinase domain,binding,1 µM,78
CN(C)c1ncc(F)c(-c2cnn3ncccc23)n1,RPS6KA3 C-terminal kinase domain,binding,1 µM,68
CCc1ccccc1C(=O)Nc1n[nH]c2c(C)c(F)c(C3C(C#N)=C(C)N(C)C(C)=C3C#N)cc12,RPS6KA3 N-terminal kinase domain,cell-free assay,1 µM,0.3
C[C@H]1CCN(c2nccc(-c3cnn4ncccc34)n2)C1,RPS6KA3 N-terminal kinase domain,binding,1 µM,78
COc1cnc(Nc2cccc(S(N)(=O)=O)c2)nc1N1CCN(c2ccccc2)C(=O)C1,RPS6KA3 N-terminal kinase domain,binding,1 µM,64
Cc1cnn2ncc(-c3ccnc(N(C)C)n3)c2c1,RPS6KA3 N-terminal kinase domain,binding,1 µM,95
NS(=O)(=O)c1cc(NC(=O)C2(c3ccccc3Cl)CC2)ccc1Oc1cccc(Cl)c1,RPS6KA3 N-terminal kinase domain,cell-free assay,1 µM,92
O=C(c1ccc(Nc2ncc(Cl)c(-c3ccc(Cl)s3)n2)cc1)N1CCC(N2CCCC2)CC1,RPS6KA3 C-terminal kinase domain,binding,1 µM,100
